Data reported in ChEMBL document CHEMBL4043097, “Synthesis and evaluation of hydroxychalcones as multifunctional non-purine xanthine oxidase inhibitors for the treatment of hyperuricemia” (Bioorg Med Chem Lett, 2017).

Legend:
[1] = Antioxidant activity assessed as DPPH free radical scavenging activity incubated for 30 mins; type: functional
[2] = molecular target: T1, Xanthine dehydrogenase/oxidase (Bos taurus, UniProt P80457); assay: Inhibition of bovine milk xanthine oxidase pre-incubated for 30 mins followed by xanthine addition and measured every 30 secs for 5 mins by spectrophotometry
[3] = Antioxidant activity assessed as ABTS free radical scavenging activity by measuring trolox equivalents after 6 mins; type: functional
How it was run: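 ABTS radical scavenging, expressed as trolox equivalent: (mmol trolox)/(mmol tested compound).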

[4] = molecular target: T1, Xanthine dehydrogenase/oxidase; assay: Inhibition of bovine milk xanthine oxidase at 1000 uM pre-incubated for 30 mins followed by xanthine addition and measured every 30 secs for 5 mins by spectrophotometry; conditions: cattle
How it was run: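 XO inhibition tested up to 1000 µM, the highest concentration tested; compounds precipitate above this. IC50 values from three experiments, reported as mean ± SEM.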

[5] = Antioxidant activity assessed as DPPH free radical scavenging activity incubated for 30 mins at 2000 uM; type: functional
How it was run: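 DPPH radical scavenging, given as percent inhibitory rate with test compound at 2000 µM.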

Mus musculus [6] = assay: Anti-hyperuricemic activity in potassium oxonate-induced hyperuricemic Kun-Ming mouse assessed as xanthine oxidase activity per gram of protein at 10 mg/kg/day, ig for 7 days and measured 1 hr post last dose (reference value: 81.5 +/- 1.4 U/g protein); type: functional
Mus musculus [7] = assay: Anti-hyperuricemic activity in potassium oxonate-induced hyperuricemic Kun-Ming mouse assessed as serum uric acid level at 10 mg/kg/day, ig for 7 days and measured 1 hr post last dose (reference value: 5.89 +/- 0.36 mg/dl); type: functional
Mus musculus [8] = assay: Anti-hyperuricemic activity in potassium oxonate-induced hyperuricemic Kun-Ming mouse assessed as serum uric acid level at 50 mg/kg/day, ig for 7 days and measured 1 hr post last dose (reference value: 5.89 +/- 0.36 mg/dl); type: functional
Mus musculus [9] = assay: Anti-hyperuricemic activity in potassium oxonate-induced hyperuricemic Kun-Ming mouse assessed as reduction in serum uric acid level at 10 and 50 mg/kg/day, ig for 7 days and measured 1 hr post last dose; type: functional, organism-based
Mus musculus [10] = assay: Toxicity in Kun-Ming mouse assessed as effect on water consumption at 5000 mg/kg, ig measured continuously for first 4 hrs and intermittently for next 24 hrs; type: organism-based; conditions: in vivo, po
How it was run: (§1)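 Mice received a single 5,000 mg/kg dose. They were watched continuously for the first 4 h and intermittently over the next 24 h for abnormal behaviour and mortality. Water intake, food intake and body weight were tracked over the experimental period. The protocol was adapted from an earlier reported acute toxicity study.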

Mus musculus [11] = assay: Toxicity in Kun-Ming mouse assessed as effect on food consumption at 5000 mg/kg, ig measured continuously for first 4 hrs and intermittently for next 24 hrs; type: organism-based; conditions: in vivo, po; how it was run: as §1
[12] = molecular target: T1, Xanthine dehydrogenase/oxidase; assay: Mixed type inhibition of bovine milk xanthine oxidase pre-incubated for 30 mins followed by xanthine addition and measured every 30 secs for 5 mins by spectrophotometry based L-B plot analysis; conditions: cattle
How it was run: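 Inhibition type from Michaelis–Menten kinetics. Initial XO velocity measured at increasing xanthine concentrations with inhibitor at 0, 25, 50 and 100 µM. Activity read as change in absorbance at 295 nm per unit time; mode assigned from overlaid Lineweaver–Burk reciprocal plots.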

Mus musculus [13] = assay: Toxicity in Kun-Ming mouse assessed as induction of mortality at 5000 mg/kg, ig measured continuously for first 4 hrs and intermittently for next 24 hrs; type: organism-based; conditions: in vivo, po; how it was run: as §1
Mus musculus [14] = assay: Anti-hyperuricemic activity in potassium oxonate-induced hyperuricemic Kun-Ming mouse assessed as xanthine oxidase activity per gram of protein at 50 mg/kg/day, ig for 7 days and measured 1 hr post last dose (reference value: 81.5 +/- 1.4 U/g protein); type: functional
Mus musculus [15] = assay: Toxicity in Kun-Ming mouse assessed as induction of body weight reduction at 5000 mg/kg, ig measured continuously for first 4 hrs and intermittently for next 24 hrs; type: organism-based; conditions: in vivo, po; how it was run: as §1

T1 sequence (P80457 whole entry): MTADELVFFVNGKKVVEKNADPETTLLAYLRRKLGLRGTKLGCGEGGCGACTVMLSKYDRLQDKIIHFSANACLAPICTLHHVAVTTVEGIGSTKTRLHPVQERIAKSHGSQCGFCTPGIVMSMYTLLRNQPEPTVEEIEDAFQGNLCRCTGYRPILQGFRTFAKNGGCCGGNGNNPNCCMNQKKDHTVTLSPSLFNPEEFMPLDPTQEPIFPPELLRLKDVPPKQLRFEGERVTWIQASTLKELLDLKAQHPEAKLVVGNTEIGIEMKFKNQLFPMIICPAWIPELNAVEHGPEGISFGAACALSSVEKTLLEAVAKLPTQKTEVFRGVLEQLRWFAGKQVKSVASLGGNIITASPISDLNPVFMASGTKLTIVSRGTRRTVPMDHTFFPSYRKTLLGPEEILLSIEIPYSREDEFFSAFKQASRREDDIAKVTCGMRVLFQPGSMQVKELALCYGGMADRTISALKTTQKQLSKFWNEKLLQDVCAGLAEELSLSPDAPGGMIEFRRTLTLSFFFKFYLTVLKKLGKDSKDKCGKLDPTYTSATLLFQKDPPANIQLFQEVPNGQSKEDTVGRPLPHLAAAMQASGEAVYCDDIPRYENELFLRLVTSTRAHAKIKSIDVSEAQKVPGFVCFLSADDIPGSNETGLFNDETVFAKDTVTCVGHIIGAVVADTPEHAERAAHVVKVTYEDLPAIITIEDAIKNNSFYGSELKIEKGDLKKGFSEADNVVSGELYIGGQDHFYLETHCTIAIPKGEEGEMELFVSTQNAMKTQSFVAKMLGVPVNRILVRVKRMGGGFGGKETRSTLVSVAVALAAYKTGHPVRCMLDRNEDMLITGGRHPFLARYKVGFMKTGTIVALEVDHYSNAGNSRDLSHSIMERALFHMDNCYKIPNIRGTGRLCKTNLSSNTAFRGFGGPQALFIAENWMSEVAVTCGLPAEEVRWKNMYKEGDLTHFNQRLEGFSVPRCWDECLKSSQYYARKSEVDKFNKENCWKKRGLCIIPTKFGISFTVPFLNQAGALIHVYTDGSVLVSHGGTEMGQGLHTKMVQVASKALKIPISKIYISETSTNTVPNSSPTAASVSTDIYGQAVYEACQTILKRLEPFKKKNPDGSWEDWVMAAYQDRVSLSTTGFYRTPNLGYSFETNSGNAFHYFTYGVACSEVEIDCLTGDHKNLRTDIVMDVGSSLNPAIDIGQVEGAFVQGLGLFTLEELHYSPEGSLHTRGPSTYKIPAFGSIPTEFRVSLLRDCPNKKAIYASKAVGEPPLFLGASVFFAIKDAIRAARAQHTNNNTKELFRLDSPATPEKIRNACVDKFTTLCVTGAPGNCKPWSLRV

IC50 [2] | SMILES | Activity (mmolequiv/mmol) [3] | inhibition [5] | further results
91.8 µM | O=C(/C=C/c1cccc(O)c1)c1ccccc1O | 0.93 |  | IC50 [1]: 108 µM
 | O=C(/C=C/c1ccccc1)c1ccccc1 [CHALCONE] | < 0.1 | 18.4% | inhibition (INH) [4]: Not Active
87.4 µM | O=C(/C=C/c1ccccc1O)c1ccccc1O | 0.17 | 28% | 
107 µM | O=C(/C=C/c1ccccc1)c1ccc(O)cc1O [2',4'-DIHYDROXYCHALCONE] | 0.38 |  | IC50 [1]: 197 µM
88.3 µM | O=C(/C=C/c1cccc(O)c1)c1cccc(O)c1 | 0.18 | 24.3% | 
 | Oc1ncnc2[nH]ncc12 [ALLOPURINOL] | < 0.1 | 20.5% | Activity (Mus musculus [6]): 50.9 U/g protein; Activity (Mus musculus [7]): 4.14 mg/dL
 | O=C(/C=C/c1ccc(O)cc1O)c1ccccc1 | < 0.1 | 10.8% | inhibition (INH) [4]: Not Active
79.4 µM | O=C(/C=C/c1ccc(O)cc1)c1ccccc1O | 0.24 | 23.1% | 
 | O=C(/C=C/c1ccccc1)c1ccc(O)cc1 [4'-HYDROXYCHALCONE] | < 0.1 | 12.5% | inhibition (INH) [4]: Not Active
71.3 µM | O=C(/C=C/c1ccccc1)c1ccccc1O [2'-HYDROXYCHALCONE] | < 0.1 | 13.5% | 
133 µM | O=C(/C=C/c1ccc(O)cc1)c1cccc(O)c1 | 0.16 | 19.7% | 
228 µM | O=C(/C=C/c1cccc(O)c1)c1ccccc1 [3-HYDROXY CHALCONE] | < 0.1 | 11.3% | 
145 µM | O=C(/C=C/c1ccccc1O)c1ccccc1 | < 0.1 | 10.8% | 
117 µM | O=C(/C=C/c1ccc(O)cc1)c1ccc(O)cc1 [4,4'-DIHYDROXYCHALCONE] | 0.43 | 35.9% | 
108 µM | O=C(/C=C/c1cccc(O)c1)c1ccc(O)cc1O | 0.45 | 38.6% | 
159 µM | O=C(/C=C/c1ccc(O)cc1)c1ccccc1 [4-HYDROXYCHALCONE] | < 0.1 | 25.7% | 
 | Oc1ccc(/C=C/c2cc(O)cc(O)c2)cc1 [RESVERATROL] | 0.65 |  | IC50 [1]: 95.1 µM
165 µM | O=C(/C=C/c1ccccc1)c1cccc(O)c1 | < 0.1 | 11.7% | 

SMILES | IC50 [2] | Activity (mmolequiv/mmol) [3] | inhibition [5] | further results
O=C(/C=C/c1ccccc1O)c1ccc(O)cc1O | 56.8 µM | 0.87 |  | Activity (Mus musculus [6]): 73.2 U/g protein; Activity (Mus musculus [8]): 4.5 mg/dL; IC50 [1]: 128 µM; Activity (Mus musculus [9]): Dose-dependent effect; Activity (Mus musculus [10]): Non-Toxic; Activity (Mus musculus [7]): 5.21 mg/dL; Activity (Mus musculus [11]): Non-Toxic; inhibition (INH) [12]: Active; Activity (Mus musculus [13]): Non-Toxic; Activity (Mus musculus [14]): 64.1 U/g protein; Activity (Mus musculus [15]): Non-Toxic
O=C(/C=C/c1ccc(O)cc1)c1ccc(O)cc1O [ISOLIQUIRITIGENIN] | 47.3 µM | 0.51 |  | Activity (Mus musculus [6]): 70.5 U/g protein; Activity (Mus musculus [8]): 4.45 mg/dL; IC50 [1]: 287 µM; Activity (Mus musculus [10]): Non-Toxic; Activity (Mus musculus [7]): 5.14 mg/dL; Activity (Mus musculus [11]): Non-Toxic; Activity (Mus musculus [13]): Non-Toxic; Activity (Mus musculus [14]): 62 U/g protein; Activity (Mus musculus [15]): Non-Toxic
